The values that follow come from ChEMBL document CHEMBL1123379, “Cardiotonic agents. 2. Synthesis and structure-activity relationships in a new class of 6-, 7-, and 8-pyridyl-2(1H)-quinolone derivatives” (1986).

The structures appear in SMILES notation.

For assay [1], the species on record is Cavia porcellus. In words: Positive inotropic effect in isolated left guinea pig atria. It is filed as functional. To be noted: read-out: ED50 (the source's name). In short, it runs like this: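 Isolated left atria from guinea pigs of either sex (300–800 g), reserpine-pretreated (5 mg/kg ip) 24 h before death. Atria paced electrically at 2.5 Hz, 5 ms square pulses, voltage 50% above threshold; bath contained phentolamine 3.15×10^-4 mM. Isoprenaline dose-response curve run first to validate each preparation. Positive inotropy from dose-response curves; ED50 (mol·L⁻¹, dose giving 50% of maximum effect) by Ariens–Van Rossum method.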

The species entered for assay [2] is Cavia porcellus. In words: Intrinsic activity calculated as the ratio of the maximum response to the compound to the maximum response to isoprenaline. It is filed as functional.

As for `Oc1ccc2ccc(-c3cccnc3)cc2n1`, in the assay listed under Cavia porcellus [1], the EC50 was 8.3 µM. Moreover, in the assay listed under Cavia porcellus [2], the Intrinsic activity is 0.67.
For `O=C1CCc2cc(-c3ccccn3)ccc2N1` the same measures were 2.55 µM and 0.29.
For `O=c1ccc2cc(-c3cccnc3)ccc2n1CCN1CCOCC1` the same measures were 22 µM and 0.58.
For the molecule `Oc1ccc2cc(-c3ccccn3)cc(O)c2n1`, in the assay listed under Cavia porcellus [1], the EC50 stood at 19 µM. Also, the Intrinsic activity in the assay listed under Cavia porcellus [2] is reported as 0.51.
In the same order, the values of `COc1cc(-c2ccncc2)cc2ccc(O)nc12` are 5 µM and 0.88.
For `COc1cc(-c2cccnc2)cc2ccc(O)nc12` the same measures were 6.5 µM and 0.57.
In the same order, the values of `COc1cc(-c2ccncc2)cc2c1NC(=O)CC2` are 6.5 µM and 0.68.
`Oc1ccc2cc(-c3ccncc3)cc(Cl)c2n1`: in the assay listed under Cavia porcellus [1], the EC50 was 0.38 µM. Also, the Intrinsic activity in the assay filed under Cavia porcellus [2] was 0.78.
As for `c1cncc(-c2ccc3nc(OCCN4CCOCC4)ccc3c2)c1`, in the assay listed under Cavia porcellus [1], the EC50 came out at 15 µM. In addition, the Intrinsic activity in the assay listed under Cavia porcellus [2] is on record as 0.23.
Consider `O=C1CCc2cc(-c3ccncc3)ccc2N1`, for which the EC50 in the assay listed under Cavia porcellus [1] turned out to be 14 µM. The Intrinsic activity in the assay listed under Cavia porcellus [2] is reported as 0.56.
In the same order, the values of `O=C1CCc2cc(-c3cccnc3)ccc2N1` are 1.3 µM and 0.67.
Turning to `Oc1ccc2cc(-c3ccncc3)ccc2n1`, in the assay filed under Cavia porcellus [1], the EC50 is 2.5 µM. The Intrinsic activity in the assay listed under Cavia porcellus [2] is on record as 0.45.
In the same order, the values of `Oc1ccc2cc(-c3ccccn3)ccc2n1` are 15 µM and 0.67.
For the molecule `Oc1ccc2cc(-c3cccnc3)ccc2n1`, the EC50 in the assay filed under Cavia porcellus [1] was found to be 0.52 µM. Further, the Intrinsic activity in the assay listed under Cavia porcellus [2] is recorded as 0.67.
For `Nc1cc(Cl)c2nc(O)ccc2c1` the same measures were 100 µM and 0.54.
In the same order, the values of `COc1cc(-c2cccnc2)cc2c(C)cc(O)nc12` are 16 µM and 0.81.
For `Oc1ccc2cccc(-c3cccnc3)c2n1` the same measures were 140 µM and 0.41.
Take `COc1cc(-c2ccccn2)cc2ccc(O)nc12`: the EC50 in the assay filed under Cavia porcellus [1] amounted to 9.2 µM. Besides, the Intrinsic activity in the assay listed under Cavia porcellus [2] is 0.72.
In the same order, the values of `COc1cc(-c2ccccn2)cc2c1NC(=O)CC2` are 6.4 µM and 0.71.
In the same order, the values of `COc1cc(-c2cccnc2)cc2c1NC(=O)CC2` are 34 µM and 0.68.
In the same order, the values of `Oc1ccc2cc(-c3cccnc3)cc(Cl)c2n1` are 0.28 µM and 0.68.
Regarding `Oc1ccc2cc(-c3ccccn3)cc(Cl)c2n1`, the EC50 in the assay filed under Cavia porcellus [1] worked out at 2.05 µM. For the same molecule, in the assay filed under Cavia porcellus [2], the Intrinsic activity was 0.75.
For `Cn1c(=O)ccc2cc(-c3cccnc3)ccc21` the same measures were 110 µM and 0.33.
In the same order, the values of `Cc1cc(C)c(-c2ccc3nc(O)ccc3c2)c(C)n1` are 1.05 µM and 0.38.
For `COc1cc(-c2ccccn2)cc2c(C)cc(O)nc12` the same measures were 4.85 µM and 0.74.
In the case of `COc1cc(-c2ccncc2)cc2c(C)cc(O)nc12`, the EC50 in the assay filed under Cavia porcellus [1] was 7 µM. Moreover, the Intrinsic activity in the assay filed under Cavia porcellus [2] is listed as 0.5.
On to `Oc1ccc2cc(-c3cccnc3)cc(O)c2n1`, for which the EC50 in the assay listed under Cavia porcellus [1] worked out at 0.75 µM. Moreover, in the assay listed under Cavia porcellus [2], the Intrinsic activity was 0.72.
In the case of `CC(C)NCC(O)c1ccc(O)c(O)c1` (configuration not stated) [ISOPROTERENOL], the Intrinsic activity in the assay filed under Cavia porcellus [2] is recorded as 1.
`Cc1[nH]c(=O)c(C#N)cc1-c1ccncc1` [MILRINONE]: the EC50 in the assay filed under Cavia porcellus [1] turned out to be 14 µM. Also, in the assay filed under Cavia porcellus [2], the Intrinsic activity was 0.67.
